{
  "source": "ChEMBL document CHEMBL1177676",
  "about": "“Synthesis and biological evaluation of cytotoxic activity of novel anthracene L-rhamnopyranosides” (Bioorg Med Chem, 2010)",
  "key": {"[1]": {"system": "MDA-MB-231", "assay": "Cytotoxicity against human MDA-MB-231 cells after 72 hrs by MTT assay", "format": "functional, cell-based", "conditions": "MDA-MB-231, 72 h"}, "[2]": {"molecular_target": "DNA topoisomerase 2-alpha (Homo sapiens) (UniProt P11388)", "sequence (P11388 whole entry)": "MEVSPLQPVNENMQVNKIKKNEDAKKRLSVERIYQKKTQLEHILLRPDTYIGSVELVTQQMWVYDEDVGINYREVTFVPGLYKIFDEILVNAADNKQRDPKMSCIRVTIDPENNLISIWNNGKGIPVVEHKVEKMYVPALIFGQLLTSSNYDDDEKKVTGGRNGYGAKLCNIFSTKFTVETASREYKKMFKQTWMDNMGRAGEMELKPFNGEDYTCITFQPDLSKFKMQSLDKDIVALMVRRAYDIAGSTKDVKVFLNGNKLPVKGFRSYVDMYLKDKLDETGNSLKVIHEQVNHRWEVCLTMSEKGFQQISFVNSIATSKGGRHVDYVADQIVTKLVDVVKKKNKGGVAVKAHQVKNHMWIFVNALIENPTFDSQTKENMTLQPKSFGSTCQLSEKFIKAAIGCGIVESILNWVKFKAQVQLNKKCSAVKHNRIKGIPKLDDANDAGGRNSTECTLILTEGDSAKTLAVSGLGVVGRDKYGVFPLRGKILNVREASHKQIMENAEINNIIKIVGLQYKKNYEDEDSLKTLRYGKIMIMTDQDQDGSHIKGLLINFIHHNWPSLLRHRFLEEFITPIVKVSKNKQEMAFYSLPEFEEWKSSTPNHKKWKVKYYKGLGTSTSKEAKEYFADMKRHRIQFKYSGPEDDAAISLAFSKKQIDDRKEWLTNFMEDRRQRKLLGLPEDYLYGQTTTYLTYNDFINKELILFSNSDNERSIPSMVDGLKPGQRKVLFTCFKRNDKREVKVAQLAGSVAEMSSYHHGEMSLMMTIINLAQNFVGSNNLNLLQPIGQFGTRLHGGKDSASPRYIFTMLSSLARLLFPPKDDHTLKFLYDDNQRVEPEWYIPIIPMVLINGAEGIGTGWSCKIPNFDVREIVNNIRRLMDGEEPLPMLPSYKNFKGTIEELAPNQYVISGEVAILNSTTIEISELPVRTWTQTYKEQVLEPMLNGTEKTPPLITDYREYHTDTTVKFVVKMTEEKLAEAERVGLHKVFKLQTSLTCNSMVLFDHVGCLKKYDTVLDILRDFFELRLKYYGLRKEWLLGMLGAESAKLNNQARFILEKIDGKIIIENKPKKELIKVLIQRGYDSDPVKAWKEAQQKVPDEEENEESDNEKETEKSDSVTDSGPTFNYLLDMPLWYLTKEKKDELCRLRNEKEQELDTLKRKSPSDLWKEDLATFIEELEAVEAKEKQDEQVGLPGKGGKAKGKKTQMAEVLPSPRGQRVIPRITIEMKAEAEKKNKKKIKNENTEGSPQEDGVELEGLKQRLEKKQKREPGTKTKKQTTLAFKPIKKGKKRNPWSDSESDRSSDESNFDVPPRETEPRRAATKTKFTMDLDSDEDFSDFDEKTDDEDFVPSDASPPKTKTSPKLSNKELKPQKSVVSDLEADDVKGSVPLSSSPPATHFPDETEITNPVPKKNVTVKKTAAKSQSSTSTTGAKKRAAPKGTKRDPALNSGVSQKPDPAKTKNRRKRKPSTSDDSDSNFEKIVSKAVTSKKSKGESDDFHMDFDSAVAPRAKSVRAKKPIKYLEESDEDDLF", "assay": "Inhibition of DNA topoisomerase 2 alpha assessed as ATP-dependent decatenation of DNA in cell free system"}, "[3]": {"system": "KB", "assay": "Cytotoxicity against human KB cells after 72 hrs by MTT assay", "format": "functional, cell-based"}, "[4]": {"system": "HL-60", "assay": "Cytotoxicity against human HL60 cells after 72 hrs by MTT assay", "format": "functional, cell-based", "conditions": "HL-60, 72 h", "procedure,_shortened": "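Leukemia cells seeded in 96-well plates and exposed in triplicate to graded compound concentrations for 72 h at 37 °C. Viability was read by MTT. IC50 was derived by the Logit method from at least three independent experiments.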"}},
  "note": "Activity calls are given as the source filed them. The rule behind the calls is not given here.",
  "data": [
    {"smiles": "CC(=O)O[C@@H]1[C@@H](O)[C@@H](O)[C@H](Oc2cc(O)c3c(c2)C(=O)c2cc(C)cc(O)c2C3=O)O[C@H]1C", "values": [
      {"measurement": "IC50", "setting": "[1]", "result": 7.9, "unit": "µM"},
      {"measurement": "inhibition", "setting": "[2]", "result": "Active"},
      {"measurement": "IC50", "setting": "[3]", "result": "> 20", "unit": "µM"},
      {"measurement": "IC50", "setting": "[4]", "result": "> 20", "unit": "µM"}
    ]},
    {"smiles": "CC(=O)Oc1cc(C)cc2c1C(=O)c1c(OC(C)=O)cc(O[C@@H]3O[C@@H](C)[C@H](OC(C)=O)[C@@H](OC(C)=O)[C@H]3OC(C)=O)cc1C2OC(C)=O", "note": "(mixture of isomers)", "values": [
      {"measurement": "IC50", "setting": "[1]", "result": 1.7, "unit": "µM"},
      {"measurement": "inhibition", "setting": "[2]", "result": "Active"},
      {"measurement": "IC50", "setting": "[3]", "result": 1.1, "unit": "µM"},
      {"measurement": "IC50", "setting": "[4]", "result": 1.5, "unit": "µM"}
    ]},
    {"smiles": "COc1cc(C)cc2c1C(=O)c1c(OC)cc(O[C@@H]3O[C@@H](C)[C@H](O)[C@@H](OC(C)=O)[C@H]3OC(C)=O)cc1C2=O", "values": [
      {"measurement": "IC50", "setting": "[1]", "result": "> 20", "unit": "µM"},
      {"measurement": "IC50", "setting": "[3]", "result": "> 20", "unit": "µM"},
      {"measurement": "IC50", "setting": "[4]", "result": "> 20", "unit": "µM"}
    ]},
    {"smiles": "CC(=O)OC1c2cc(C)cc(O)c2C(=O)c2c(O)cc(O[C@@H]3O[C@@H](C)[C@H](O)[C@@H](OC(C)=O)[C@H]3OC(C)=O)cc21", "note": "(mixture of isomers)", "values": [
      {"measurement": "IC50", "setting": "[1]", "result": 0.4, "unit": "µM"},
      {"measurement": "IC50", "setting": "[3]", "result": 0.3, "unit": "µM"},
      {"measurement": "IC50", "setting": "[4]", "result": 0.8, "unit": "µM"}
    ]},
    {"smiles": "CCCC(=O)O[C@@H]1[C@@H](O)[C@H](C)O[C@@H](Oc2cc(O)c3c(c2)C(=O)c2cc(C)cc(O)c2C3=O)[C@@H]1OC(=O)CCC", "values": [
      {"measurement": "IC50", "setting": "[1]", "result": "> 20", "unit": "µM"},
      {"measurement": "IC50", "setting": "[3]", "result": "> 20", "unit": "µM"},
      {"measurement": "IC50", "setting": "[4]", "result": "> 20", "unit": "µM"}
    ]},
    {"smiles": "Cc1cc(O)c2c(c1)C(=O)c1cc(O)cc(O)c1C2=O", "note": "[EMODIN]", "values": [
      {"measurement": "IC50", "setting": "[1]", "result": "> 20", "unit": "µM"},
      {"measurement": "IC50", "setting": "[3]", "result": "> 20", "unit": "µM"},
      {"measurement": "IC50", "setting": "[4]", "result": "> 20", "unit": "µM"}
    ]},
    {"smiles": "CC(=O)O[C@@H]1[C@@H](O[C@@H]2O[C@@H](C)[C@H](O)[C@@H](OC(C)=O)[C@H]2OC(C)=O)[C@H](C)O[C@@H](Oc2cc(O)c3c(c2)C(=O)c2cc(C)cc(O)c2C3=O)[C@@H]1OC(C)=O", "values": [
      {"measurement": "IC50", "setting": "[1]", "result": "> 20", "unit": "µM"},
      {"measurement": "inhibition", "setting": "[2]", "result": "Active"},
      {"measurement": "IC50", "setting": "[3]", "result": 8.3, "unit": "µM"},
      {"measurement": "IC50", "setting": "[4]", "result": 11.8, "unit": "µM"}
    ]},
    {"smiles": "CC(=O)O[C@@H]1[C@@H](O)[C@@H](OC(C)=O)[C@H](Oc2cc(O)c3c(c2)C(=O)c2cc(C)cc(O)c2C3=O)O[C@H]1C", "values": [
      {"measurement": "IC50", "setting": "[1]", "result": "> 20", "unit": "µM"},
      {"measurement": "IC50", "setting": "[3]", "result": "> 20", "unit": "µM"},
      {"measurement": "IC50", "setting": "[4]", "result": "> 20", "unit": "µM"}
    ]},
    {"smiles": "CC(=O)O[C@@H]1[C@@H](O)[C@H](C)O[C@@H](Oc2cc(O)c3c(c2)C(=O)c2cc(C)cc(O)c2C3=O)[C@@H]1OC(C)=O", "values": [
      {"measurement": "IC50", "setting": "[1]", "result": "> 20", "unit": "µM"},
      {"measurement": "inhibition", "setting": "[2]", "result": "Active"},
      {"measurement": "IC50", "setting": "[3]", "result": 1.1, "unit": "µM"},
      {"measurement": "IC50", "setting": "[4]", "result": 3.6, "unit": "µM"}
    ]},
    {"smiles": "CC(=O)O[C@@H]1[C@@H](OC(C)=O)[C@@H](O)[C@H](Oc2cc(O)c3c(c2)C(=O)c2cc(C)cc(O)c2C3=O)O[C@H]1C", "values": [
      {"measurement": "IC50", "setting": "[1]", "result": 1.2, "unit": "µM"},
      {"measurement": "IC50", "setting": "[3]", "result": "> 20", "unit": "µM"},
      {"measurement": "IC50", "setting": "[4]", "result": "> 20", "unit": "µM"}
    ]}
  ]
}
